Reference: ChEMBL document CHEMBL1132282, “Discovery of novel non-peptide CCR1 receptor antagonists” (J Med Chem, 1999)

What was measured:
[1] = molecular target: T1, C-C chemokine receptor type 1 (Homo sapiens, UniProt P32246); assay: Inhibition of [125I]-MIP-1 alpha binding to recombinant human C-C chemokine receptor type 1 expressed in HEK293 cells; format: cell-based
T1 sequence (P32246 whole entry): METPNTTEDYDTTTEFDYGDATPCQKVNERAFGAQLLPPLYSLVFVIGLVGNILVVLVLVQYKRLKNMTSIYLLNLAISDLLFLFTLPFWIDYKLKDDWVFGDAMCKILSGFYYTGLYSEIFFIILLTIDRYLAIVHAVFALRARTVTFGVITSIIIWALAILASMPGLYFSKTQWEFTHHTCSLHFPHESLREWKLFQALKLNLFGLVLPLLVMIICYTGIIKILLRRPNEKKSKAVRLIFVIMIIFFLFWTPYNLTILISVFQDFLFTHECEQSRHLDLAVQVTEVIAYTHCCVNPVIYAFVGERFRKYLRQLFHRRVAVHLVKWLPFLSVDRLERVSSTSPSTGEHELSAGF

[2] = molecular target: T1, C-C chemokine receptor type 1; assay: Inhibition of MIP-1-alpha-induced intracellular calcium mobilization in HEK293 cells expressing human CCR1 receptor; format: functional, cell-based
Summary of the method: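 HEK-293 cells overexpressing human CCR1 plated at 80 000 cells/well on poly-D-lysine, cultured one day, loaded with 4 μM Fluo-3 for 1 h at 37 °C in HBSS/Hepes with probenecid, then washed. Compound pretreatment 10 min at 37 °C, then 30 nM MIP-1α stimulation. FLIPR fluorescence read over 3 min at 37 °C. Six-concentration dose curves give IC50.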

SMILES | Ki [1] | IC50 [2]
C[N+]1(CCCC(C#N)(c2ccccc2)c2ccccc2)CCC(O)(c2ccc(Cl)cc2)CC1 (configuration not stated) | 8 nM | 
N#CC(CCCN1CCC(O)(c2ccc(Cl)cc2)CC1)c1ccccc1F (configuration not stated) | 371 nM | 
N#CCC(C#N)(CCCN1CCC(O)(c2ccc(Cl)cc2)CC1)c1ccccc1 (configuration not stated) | 125 nM | 3200 nM
N#CC(CCCN1CCC(O)(c2ccc(Cl)cc2)CC1)c1ccccc1O (configuration not stated) | 790 nM | 
N#CC(CCCN1CCC(O)(c2ccc(I)cc2)CC1)(c1ccccc1)c1ccccc1 | 233 nM | 
N#CC(CCCN1CCC(O)(c2ccccn2)CC1)(c1ccccc1)c1ccccc1 | 906 nM | 
N#CC(CCN1CCC(O)(c2ccc(Cl)cc2)CC1)(c1ccccc1)c1ccccc1 | 4060 nM | 400 nM
N#CC(CCCN1CCC(O)(c2ccc(Cl)cc2)CC1)(c1ccccc1)C1CCCCC1 (configuration not stated) | 400 nM | 
N#CC(CCCN1CCC(O)(c2ccc(Cl)cc2)CC1)c1cccc([N+](=O)[O-])c1 (configuration not stated) | 510 nM | 
N#CC(CCCN1CCC(O)(c2ccc3ccccc3c2)CC1)(c1ccccc1)c1ccccc1 | 715 nM | 
N#CC(CCCN1CCC(O)(c2cccnc2)CC1)(c1ccccc1)c1ccccc1 | 206 nM | 
COC(=O)C(CCCN1CCC(O)(c2ccc(Cl)cc2)CC1)(c1ccccc1)c1ccccc1 | 406 nM | 
N#CC1(CCCN2CCC(O)(c3ccccc3)CC2)c2ccccc2CSc2ccccc21 (configuration not stated) | 203 nM | 
N#CC1(CCCN2CCC(O)(c3ccc(Br)cc3)CC2)c2ccccc2CSc2ccccc21 (configuration not stated) | 22 nM | 
C[N+]1(CCCC(C#N)c2ccc3ccccc3c2)CCC(O)(c2ccc(Cl)cc2)CC1 (configuration not stated) | 22 nM | 700 nM
N#CC(CCCN1CCC(O)(c2ccc(Cl)cc2)CC1)c1c(F)c(F)c(F)c(F)c1F (configuration not stated) | 330 nM | 
N#CC(CCCN1CCC(O)(c2ccc(Cl)cc2)CC1)c1ccc(Cl)cc1 (configuration not stated) | 463 nM | 
COc1cc(C(C#N)CCCN2CCC(O)(c3ccc(Cl)cc3)CC2)cc(OC)c1OC (configuration not stated) | 497 nM | 
N#CC(CCCN1CCC(O)(c2ccc(Cl)cc2)CC1)c1ccsc1 (configuration not stated) | 236 nM | 9800 nM
N#CC(CCCN1CCC(CO)(c2ccccc2)CC1)(c1ccccc1)c1ccccc1 | 7500 nM | 
N#CC(CCCN1CCC(O)(c2cc(Cl)cc(Cl)c2)CC1)(c1ccccc1)c1ccccc1 | 1330 nM | 
N#CC1(CCCN2CCC(O)(c3ccc(Br)cc3)CC2)c2ccccc2Cc2ccccc21 | 29 nM | 
NCC(CCCN1CCC(O)(c2ccc(Cl)cc2)CC1)(c1ccccc1)c1ccccc1 | 244 nM | 
N#CC(CCCN1CCC(O)(c2ccc(Cl)cc2)CC1)c1ccc(OCc2ccccc2)cc1 (configuration not stated) | 3430 nM | 
N#CC1(CCCN2CCC(O)(c3ccc(Cl)cc3)CC2)c2ccccc2C[S+]([O-])c2ccccc21 (stereo in doubt; 6p) | 54 nM | 

SMILES | Ki [1] | IC50 [2]
N#CC(CCCN1CCC(O)(c2ccc(Cl)cc2)CC1)(c1ccccc1)c1ccccc1 [BERLEX COMPOUND] | 52 nM | 2500 nM
CN1C(=O)c2ccccc2C(C#N)(CCCN2CCC(O)(c3ccc(Cl)cc3)CC2)c2ccccc21 (configuration not stated) | 32 nM | 3300 nM
N#CC(CCCN1CCC(O)(c2cccs2)CC1)(c1ccccc1)c1ccccc1 | 1020 nM | 
N#CC(CCCN1CCC(O)(c2cccc(Cl)c2)CC1)(c1ccccc1)c1ccccc1 | 385 nM | 
N#CC1(CCCN2CCC(O)(c3ccc(Cl)cc3)CC2)c2ccccc2CCc2ccccc21 | 45 nM | 7700 nM
N#CC1(CCCN2CCC(O)(c3ccc(Cl)cc3)CC2)c2ccccc2C[S+]([O-])c2ccccc21 (stereo in doubt; 6q) | 71 nM | 
COc1ccc(C(C#N)CCCN2CCC(O)(c3ccc(Cl)cc3)CC2)cc1 (configuration not stated) | 359 nM | 
N#CC1(CCCN2CCC(O)(c3ccc(Cl)c(C(F)(F)F)c3)CC2)c2ccccc2CSc2ccccc21 (configuration not stated) | 224 nM | 
N#CC(CCCN1CCC(O)(c2ccc(Cl)cc2)CC1)c1ccc(O)cc1 (configuration not stated) | 975 nM | 
N#CC1(CCCN2CCC(O)(c3ccc(Cl)cc3)CC2)c2ccccc2C=Cc2ccccc21 | 56 nM | 5300 nM
C[N+]1(CCCC(c2ccccc2)c2ccccc2)CCC(O)(c2ccc(Cl)cc2)CC1 (configuration not stated) | 6 nM | 1800 nM
OC1(c2ccc(Cl)cc2)CCN(CCCC(c2ccccc2)c2ccccc2)CC1 | 116 nM | 8700 nM
COC(=O)C(C#N)(CCCN1CCC(O)(c2ccc(Cl)cc2)CC1)c1ccccc1 (configuration not stated) | 53 nM | 
CCOC(=O)C(C#N)(CCCN1CCC(O)(c2ccc(Cl)cc2)CC1)c1ccccc1 (configuration not stated) | 33 nM | 7000 nM
CN(C)c1ccc(C2(O)CCN(CCCC(C#N)(c3ccccc3)c3ccccc3)CC2)cc1 | 1160 nM | 
N#CC(CCCN1CCC(O)(c2ccc(Cl)cc2)CC1)c1cccs1 (configuration not stated) | 128 nM | 8400 nM
N#CC1(CCCN2CCC(O)(c3cccc(C(F)(F)F)c3)CC2)c2ccccc2CSc2ccccc21 (configuration not stated) | 623 nM | 
N#CC1(CCCN2CCC(O)(Cc3ccccc3)CC2)c2ccccc2CSc2ccccc21 (configuration not stated) | 405 nM | 
CCOc1ccc(C(C#N)CCCN2CCC(O)(c3ccc(Cl)cc3)CC2)cc1 (configuration not stated) | 1420 nM | 
N#CC(CCCN1CCC(O)(c2ccc(Cl)cc2)CC1)c1ccccc1Cl (configuration not stated) | 306 nM | 
N#CC(CCCN1CCC(O)(c2ccc(F)cc2)CC1)(c1ccccc1)c1ccccc1 | 136 nM | 
Cn1cccc1C(C#N)CCCN1CCC(O)(c2ccc(Cl)cc2)CC1 (configuration not stated) | 429 nM | 
N#CC(CCCN1CCC(O)(c2ccc(Cl)cc2)CC1)c1cccc(O)c1 (configuration not stated) | 156 nM | 9000 nM
N#CC(CCCCCN1CCC(O)(c2ccc(Cl)cc2)CC1)(c1ccccc1)c1ccccc1 | 99 nM | 5600 nM
N#CC1(CCCN2CCC(O)(c3ccc(Cl)cc3)CC2)c2ccccc2COc2ccccc21 (configuration not stated) | 34 nM | 7700 nM

SMILES | Ki [1] | IC50 [2]
N#CC(CCCN1CCC(O)(c2ccc(Cl)cc2)CC1)c1ccccc1Br (configuration not stated) | 366 nM | 
COc1ccc(C2(O)CCN(CCCC(C#N)(c3ccccc3)c3ccccc3)CC2)cc1 | 347 nM | 
N#CC(CCCN1CCC(O)(c2ccc(C(F)(F)F)cc2)CC1)(c1ccccc1)c1ccccc1 | 153 nM | 
N#CC(CCCN1CCC(O)(c2ccc(Cl)cc2)CC1)c1ccc(F)cc1 (configuration not stated) | 533 nM | 
N#CC(CCCN1CCC(O)(c2ccc(Cl)cc2)CC1)(c1ccccc1)N1CCCCC1 (configuration not stated) | 130 nM | 4800 nM
CCC(C#N)(CCCN1CCC(O)(c2ccc(Cl)cc2)CC1)c1ccccc1 (configuration not stated) | 93 nM | 
N#CC(CCCN1CCC(O)(c2ccc(Cl)cc2)CC1)c1ccccn1 (configuration not stated) | 584 nM | 
N#CC(CCCN1CCC(O)(c2ccc(Cl)cc2)CC1)c1cccc(Oc2ccccc2)c1 (configuration not stated) | 908 nM | 
COc1ccc(C(C#N)CCCN2CCC(O)(c3ccc(Cl)cc3)CC2)cc1Br (configuration not stated) | 74 nM | 1900 nM
N#CC(CCCN1CCC(O)(c2ccc(Cl)cc2)CC1)c1ccc2ccccc2c1 (configuration not stated) | 206 nM | 7100 nM
CCCCC1(O)CCN(CCCC(C#N)(c2ccccc2)c2ccccc2)CC1 | 4010 nM | 
Cc1ccccc1C1(O)CCN(CCCC2(C#N)c3ccccc3CSc3ccccc32)CC1 (configuration not stated) | 164 nM | 
N#CC(CCCN1CCC(O)(c2ccc(Cl)cc2)CC1)c1cccnc1 (configuration not stated) | 1000 nM | 
N#CC1(CCCN2CCC(O)(c3ccc(Cl)cc3)CC2)c2ccccc2Oc2ccccc21 | 234 nM | 
N#CC(CCCCN1CCC(O)(c2ccc(Cl)cc2)CC1)(c1ccccc1)c1ccccc1 | 78 nM | 1600 nM
N#CC(CCCN1CCC(O)(c2ccc(Cl)cc2)CC1)c1ccccc1 (configuration not stated) | 54 nM | 
N#CC1(CCCN2CCC(O)(c3ccc(Cl)cc3)CC2)c2ccccc2CSc2ccccc21 (configuration not stated) | 24 nM | 7000 nM
N#CC1(CCCN2CCC(O)(c3ccc(F)cc3)CC2)c2ccccc2CSc2ccccc21 (configuration not stated) | 44 nM | 3000 nM
O=C(NCC(CCCN1CCC(O)(c2ccc(Cl)cc2)CC1)(c1ccccc1)c1ccccc1)NC1CCNCC1 | 9 nM | 
N#CC(CCCCl)(CCCN1CCC(O)(c2ccc(Cl)cc2)CC1)c1ccccc1 (configuration not stated) | 51 nM | 8300 nM
N#Cc1ccccc1C(C#N)CCCN1CCC(O)(c2ccc(Cl)cc2)CC1 (configuration not stated) | 98 nM | 5800 nM
CC(C#N)(CCCN1CCC(O)(c2ccc(Cl)cc2)CC1)c1ccccc1 (configuration not stated) | 460 nM | 
N#Cc1ccc(C2(O)CCN(CCCC(C#N)(c3ccccc3)c3ccccc3)CC2)cc1 | 92 nM | 10900 nM
